Assay results: ChEMBL document CHEMBL5247680, “Design, Synthesis, and Biological Activity of Thioguanine-Modified Pleuromutilin Derivatives” (ACS Med Chem Lett, 2023)
Converted amounts (≈) assume the structure as drawn. The source made the active and inactive calls. The calls are words filed in the database; no cut-off is given here.

Columns and labels:
[1] = test system: Staphylococcus aureus; assay: Selectivity ratio of MBC for antibacterial activity against Staphylococcus aureus to MIC for antibacterial activity against Staphylococcus aureus; format: functional
[2] = test system: Staphylococcus aureus; assay: Selectivity ratio of MBC for antibacterial activity against Methicillin-resistant Staphylococcus aureus ATCC 43300 to MIC for antibacterial activity against Methicillin-resistant Staphylococcus aureus ATCC 43300; format: functional
[3] = test system: Staphylococcus aureus; assay: Antibacterial activity against Methicillin-resistant Staphylococcus aureus ATCC 43300 assessed as bacterial growth inhibition incubated for 20 to 24 hrs by microbroth serial dilution assay; format: functional; conditions: time 20-24 hrs
[4] = test system: Staphylococcus aureus; assay: Selectivity ratio of MBC for antibacterial activity against Methicillin-sensitive Staphylococcus aureus ATCC 29213 to MIC for antibacterial activity against Methicillin-sensitive Staphylococcus aureus ATCC 29213
[5] = test system: Staphylococcus epidermidis; assay: Antibacterial activity against Methicillin-sensitive Staphylococcus epidermidis ATCC 12228 assessed as bacterial growth inhibition incubated for 20 to 24 hrs by microbroth serial dilution assay; format: functional; conditions: time 20-24 hrs
[6] = test system: Staphylococcus aureus; assay: Antibacterial activity against Methicillin-sensitive Staphylococcus aureus ATCC 29213 assessed as bacterial growth inhibition incubated for 20 to 24 hrs by microbroth serial dilution assay
[7] = test system: Staphylococcus aureus; assay: Antibacterial activity against Methicillin-resistant Staphylococcus aureus ATCC 33591 assessed as bacterial growth inhibition incubated for 20 to 24 hrs by microbroth serial dilution assay; format: functional; conditions: time 20-24 hrs
[8] = test system: Staphylococcus aureus; assay: Antibacterial activity against Staphylococcus aureus ATCC 25923 assessed as bacterial growth inhibition incubated for 20 to 24 hrs by microbroth serial dilution assay; format: functional; conditions: time 20-24 hrs
[9] = test system: Staphylococcus epidermidis; assay: Selectivity ratio of MBC for antibacterial activity against Methicillin-sensitive Staphylococcus epidermidis […] to MIC for antibacterial activity against Methicillin-sensitive Staphylococcus epidermidis […]; format: functional
[10] = test system: Staphylococcus epidermidis; assay: Antibacterial activity against Methicillin-resistant Staphylococcus epidermidis ATCC 51625 assessed as bacterial growth inhibition incubated for 20 to 24 hrs by microbroth serial dilution assay; format: functional; conditions: time 20-24 hrs
[11] = test system: Staphylococcus aureus; assay: Selectivity ratio of MBC for antibacterial activity against Methicillin-resistant Staphylococcus aureus ATCC 33591 to MIC for antibacterial activity against Methicillin-resistant Staphylococcus aureus ATCC 33591; format: functional
[12] = test system: Staphylococcus epidermidis; assay: Selectivity ratio of MBC for antibacterial activity against Methicillin-resistant Staphylococcus epidermidis ATCC 51625 to MIC for antibacterial activity against Methicillin-resistant Staphylococcus epidermidis ATCC 51625; format: functional
[13] = test system: Staphylococcus aureus; assay: In vivo Antibacterial activity against Methicillin-resistant Staphylococcus aureus in ICR mouse thigh infection model assessed as reduction in bacterial load at 40 mg/kg, IP by […]; format: functional
[14] = test system: Staphylococcus aureus; assay: Antibacterial activity against Methicillin-resistant Staphylococcus aureus ATCC 33591 assessed as bacterial colony inhibition at 1 to 2 times MIC measured upto 24 hrs by time kill assay; format: functional, organism-based
How it was run: (§1)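 MRSA ATCC 33591 time-kill curves at 1×, 2× and 4× MIC, with a tiamulin positive control and an untreated growth control. Viable counts were taken as CFU·mL⁻¹ at time points through incubation, including 2, 8 and 12 h.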

[15] = test system: Staphylococcus aureus; assay: Antibacterial activity against Methicillin-resistant Staphylococcus aureus ATCC 33591 assessed as bacterial growth inhibition at 1 to 2 times MIC measured upto 24 hrs by time kill assay; format: functional, organism-based; how it was run: as §1
[16] = test system: Staphylococcus aureus; assay: Antibacterial activity against Methicillin-resistant Staphylococcus aureus ATCC 33591 assessed as bacterial bactericidal effect at 1 to 2 times MIC measured upto 24 hrs by time kill assay; format: functional, organism-based; how it was run: as §1

Compound	Ratio [1]	Ratio [2]	MIC [3] [µg/mL]	Ratio [4]	MIC [5] [µg/mL]	MIC [6] [µg/mL]	MIC [7] [µg/mL]	MIC [8] [µg/mL]	Ratio [9]	MIC [10] [µg/mL]	Ratio [11]	Ratio [12]	Activity [13]	Activity [14]	Activity [15]	Activity [16]
C=C[C@]1(C)C[C@@H](OC(=O)CSc2nc(N)nc3c2ncn3C(=O)OCC)[C@@]2(C)C3C(=O)CC[C@@]3(CC[C@H]2C)[C@@H](C)[C@@H]1O (some centres undefined)	4	>4	0.125 (≈ 0.208 µM)	>4	< 0.0078	0.125 (≈ 0.208 µM)	0.25 (≈ 0.417 µM)	0.25 (≈ 0.417 µM)	>4	0.25 (≈ 0.417 µM)	–	–	–	–	–	–
C=C[C@]1(C)C[C@@H](OC(=O)CSC(C)(C)CNC(=O)[C@H](N)C(C)C)[C@]2(C)[C@H](C)CC[C@]3(CCC(=O)[C@H]32)[C@@H](C)[C@@H]1O [VALNEMULIN]	1	4	0.125 (≈ 0.221 µM)	>4	2 (≈ 3.54 µM)	0.125 (≈ 0.221 µM)	0.25 (≈ 0.443 µM)	0.25 (≈ 0.443 µM)	>4	0.125 (≈ 0.221 µM)	–	–	–	–	–	–
C=C[C@]1(C)C[C@@H](OC(=O)CSc2nc(NC(=O)CN3CCOCC3)nc3[nH]cnc23)[C@@]2(C)C3C(=O)CC[C@@]3(CC[C@H]2C)[C@@H](C)[C@@H]1O (some centres undefined)	–	>4	1 (≈ 1.53 µM)	>4	0.0156 (≈ 0.0238 µM)	1 (≈ 1.53 µM)	1 (≈ 1.53 µM)	0.5 (≈ 0.764 µM)	>4	0.125 (≈ 0.191 µM)	>4	–	–	–	–	–
C=C[C@]1(C)C[C@@H](OC(=O)CSc2nc(NC(=O)CN3CCCC3)nc3[nH]cnc23)[C@@]2(C)C3C(=O)CC[C@@]3(CC[C@H]2C)[C@@H](C)[C@@H]1O (some centres undefined)	>4	–	1 (≈ 1.57 µM)	4	2 (≈ 3.13 µM)	2 (≈ 3.13 µM)	2 (≈ 3.13 µM)	2 (≈ 3.13 µM)	>4	1 (≈ 1.57 µM)	4	4	–	–	–	–
C=C[C@]1(C)C[C@@H](OC(=O)CSc2nc(N)nc3c2ncn3C(=O)Nc2cccc(C(F)(F)F)c2)[C@@]2(C)C3C(=O)CC[C@@]3(CC[C@H]2C)[C@@H](C)[C@@H]1O (some centres undefined)	>4	–	0.25 (≈ 0.35 µM)	–	0.0156 (≈ 0.0218 µM)	0.125 (≈ 0.175 µM)	0.25 (≈ 0.35 µM)	0.25 (≈ 0.35 µM)	>4	0.125 (≈ 0.175 µM)	–	4	–	–	–	–
C=C[C@]1(C)C[C@@H](OC(=O)CSCCN(CC)CC)[C@]2(C)[C@H](C)CC[C@]3(CCC(=O)[C@H]32)[C@@H](C)[C@@H]1O [TIAMULIN]	4	–	2 (≈ 4.05 µM)	>4	0.5 (≈ 1.01 µM)	1 (≈ 2.03 µM)	1 (≈ 2.03 µM)	2 (≈ 4.05 µM)	>4	1 (≈ 2.03 µM)	–	–	1 10^7CFU/g	Active	Active	inactive
C=C[C@]1(C)C[C@@H](OC(=O)CSc2nc(N)nc3[nH]cnc23)[C@@]2(C)C3C(=O)CC[C@@]3(CC[C@H]2C)[C@@H](C)[C@@H]1O (some centres undefined)	>4	–	0.125 (≈ 0.237 µM)	–	0.125 (≈ 0.237 µM)	0.125 (≈ 0.237 µM)	0.125 (≈ 0.237 µM)	0.25 (≈ 0.474 µM)	>4	0.125 (≈ 0.237 µM)	4	2	–	–	–	–
C=C[C@]1(C)C[C@@H](OC(=O)CSc2nc(N)nc3c2ncn3C(=O)Nc2ccc(F)cc2)[C@@]2(C)C3C(=O)CC[C@@]3(CC[C@H]2C)[C@@H](C)[C@@H]1O (some centres undefined)	>4	–	0.125 (≈ 0.188 µM)	2	0.0156 (≈ 0.0235 µM)	0.25 (≈ 0.376 µM)	0.125 (≈ 0.188 µM)	0.125 (≈ 0.188 µM)	>4	0.125 (≈ 0.188 µM)	–	4	–	–	–	–
C=C[C@]1(C)C[C@@H](OC(=O)CSc2nc(N)nc3c2ncn3C(=O)NCc2cccc(OC)c2)[C@@]2(C)C3C(=O)CC[C@@]3(CC[C@H]2C)[C@@H](C)[C@@H]1O (some centres undefined)	>4	–	0.125 (≈ 0.181 µM)	4	0.0156 (≈ 0.0226 µM)	0.0625 (≈ 0.0905 µM)	0.125 (≈ 0.181 µM)	0.125 (≈ 0.181 µM)	>4	0.0625 (≈ 0.0905 µM)	4	2	–	–	–	–
